Columns and labels:
HeLa = assay: Cytotoxicity against human HeLa cells after 72 hrs by MTT assay; type: functional, cell-based
Method in brief: (§1)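 Cell growth measured by MTT read-out after 72 h continuous drug exposure. IC50 values derived from at least three independent experiments.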

K562 [1] = assay: Cytotoxicity against human K562 cells after 72 hrs by MTT assay; type: functional, cell-based; conditions: K562, 72 h; method in brief: as §1
A2780 = assay: Cytotoxicity against human A2780 cells after 72 hrs by MTT assay; type: functional, cell-based; conditions: A2780, 72 h; method in brief: as §1
MOLT-4 = assay: Cytotoxicity against human MOLT4 cells after 72 hrs by MTT assay; type: functional, cell-based; conditions: MOLT-4, 72 h; method in brief: as §1
A549 = assay: Cytotoxicity against human A549 cells after 72 hrs by MTT assay; type: functional, cell-based; conditions: A549, 72 h; method in brief: as §1
MCF7 = assay: Cytotoxicity against human MCF7 cells after 72 hrs by MTT assay; type: functional, cell-based; conditions: MCF7, 72 h; method in brief: as §1
MDA-MB-231 = assay: Cytotoxicity against human MDA-MB-231 cells after 72 hrs by MTT assay; type: functional, cell-based; conditions: MDA-MB-231, 72 h; method in brief: as §1
PC-3 = assay: Cytotoxicity against human PC3 cells after 72 hrs by MTT assay; type: functional, cell-based; conditions: PC-3, 72 h; method in brief: as §1
[2] = Effective permeability of the compound in human Caco2 cells at 50 uM after 15 to 90 mins; type: ADME, cell-based; conditions: Caco-2, read-out: Peff
Method in brief: (§2)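 Caco-2 monolayers dosed at 50 μM. Transport measured in both directions, apical to basal (Pab) and basal to apical (Pba), in separate runs with and without the metabolic inhibitor sodium azide. Permeability coefficients were calculated with sink or non-sink equations. Values are means of three independent experiments.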

[3] = Effective permeability of the compound in human Caco2 cells at 50 uM after 15 to 90 mins in presence of sodium azide; type: ADME, cell-based; conditions: Caco-2, with sodium azide (concentration not stated), read-out: Peff; method in brief: as §2
K562 [4] = assay: Ratio of topotecan IC50 to compound IC50 for human K562 cells; type: functional

Structure (SMILES)	IC50 (HeLa)	IC50 (K562 [1])	IC50 (A2780)	IC50 (MOLT-4)	IC50 (A549)	IC50 (MCF7)	IC50 (MDA-MB-231)	IC50 (PC-3)	Papp at 50 µM [2]	Papp at 50 µM [3]	Ratio IC50 (K562 [4])
CC[C@@]1(O)C(=O)OCc2c1cc1n(c2=O)Cc2cc3c(CN4C(=O)c5ccccc5C4=O)c(O)ccc3nc2-1	1270 nM	–	–	–	–	–	–	–	–	–	–
CC[C@@]1(O)C(=O)OCc2c1cc1n(c2=O)Cc2cc3c(CN4C(=O)C5=C(CCCC5)C4=O)c(O)ccc3nc2-1	214 nM	> 500 nM	41 nM	15 nM	346 nM	159 nM	> 500 nM	103 nM	–	–	–
CC[C@@]1(O)C(=O)OCc2c1cc1n(c2=O)Cc2cc3c(CN4C(=O)C=CC4=O)c(O)ccc3nc2-1	> 5000 nM	–	–	–	–	–	–	–	–	–	–
CC[C@@]1(O)C(=O)OCc2c1cc1n(c2=O)Cc2cc3c(CN4CCCC4=O)c(O)ccc3nc2-1	> 5000 nM	–	–	–	–	–	–	–	0.48 ×10⁻⁶ cm/s	1.33 ×10⁻⁶ cm/s	–
CC[C@@]1(O)C(=O)OCc2c1cc1n(c2=O)Cc2cc3c(CNC(C)=O)c(O)ccc3nc2-1	> 5000 nM	–	–	–	–	–	–	–	1.17 ×10⁻⁶ cm/s	1.52 ×10⁻⁶ cm/s	–
CC[C@@]1(O)C(=O)OCc2c1cc1n(c2=O)Cc2cc3c(CN4C(=O)C5=C(CCCC5)C4=O)c(OC)ccc3nc2-1	173 nM	109 nM	28 nM	14 nM	226 nM	78 nM	500 nM	51 nM	4.91 ×10⁻⁶ cm/s	2.58 ×10⁻⁶ cm/s	5
CC[C@@]1(O)C(=O)OCc2c1cc1n(c2=O)Cc2cc3ccccc3nc2-1 [CAMPTOTHECIN]	24 nM	31 nM	13 nM	0.04 nM	99 nM	26 nM	162 nM	78 nM	7.88 ×10⁻⁶ cm/s	1 ×10⁻⁶ cm/s	–
CC[C@@]1(O)C(=O)OCc2c1cc1n(c2=O)Cc2cc3cc(O)ccc3nc2-1 [HYDROXYCAMPTOTHECIN]	–	–	–	–	–	–	–	–	7.88 ×10⁻⁶ cm/s	1.01 ×10⁻⁶ cm/s	–
CC[C@@]1(O)C(=O)OCc2c1cc1n(c2=O)Cc2cc3c(CN(C)C)c(O)ccc3nc2-1 [TOPOTECAN]	–	500 nM	33 nM	19 nM	354 nM	63 nM	> 500 nM	62 nM	1.77 ×10⁻⁶ cm/s	2.88 ×10⁻⁶ cm/s	–

Reference: ChEMBL document CHEMBL2407086, “Semisynthesis, cytotoxic activity, and oral availability of new lipophilic 9-substituted camptothecin derivatives” (ACS Med Chem Lett, 2013)
